ChEMBL document CHEMBL1155457, “Discovery of the dual orexin receptor antagonist [(7R)-4-(5-chloro-1,3-benzoxazol-2-yl)-7-methyl-1,4-diazepan-1-yl][5-methyl-2-(2H-1,2,3-triazol-2-yl)phenyl]methanone (MK-4305) for the treatment of insomnia” (J Med Chem, 2010)

Key:
[1] = target: T1, Orexin/Hypocretin receptor type 1 (Homo sapiens, UniProt O43613); assay: Displacement of [3H]N-cyclobutyl-5-methyl-N-(2-(1-methyl-1H-benzo[d]imidazol-2-ylthio)ethyl)-2-(2H-1,2,3-triazol-2-yl)benzamide from human OX1R expressed in CHO cells after 20 hrs by scintillation counting; format: cell-based
T1 sequence (O43613 whole entry): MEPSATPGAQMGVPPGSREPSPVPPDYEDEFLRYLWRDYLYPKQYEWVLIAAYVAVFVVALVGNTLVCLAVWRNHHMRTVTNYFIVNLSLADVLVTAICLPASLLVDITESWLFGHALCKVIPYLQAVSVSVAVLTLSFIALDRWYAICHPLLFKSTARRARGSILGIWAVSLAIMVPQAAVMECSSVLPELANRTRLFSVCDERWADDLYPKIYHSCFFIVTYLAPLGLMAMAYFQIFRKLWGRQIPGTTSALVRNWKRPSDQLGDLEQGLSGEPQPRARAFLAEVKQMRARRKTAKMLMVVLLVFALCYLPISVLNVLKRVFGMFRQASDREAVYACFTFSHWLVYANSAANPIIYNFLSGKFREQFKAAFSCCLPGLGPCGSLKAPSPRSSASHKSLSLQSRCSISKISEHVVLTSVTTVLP

[2] = target: T1, Orexin/Hypocretin receptor type 1; assay: Antagonist activity at human OX1R expressed in CHO cells assessed as inhibition of orexin-A-induced intracellular calcium mobilization after 5 mins by FLIPR assay; format: functional, cell-based
[3] = Clearance in dog at 0.5 mg/kg, iv; format: ADME, organism-based, Canis lupus familiaris; parameters: dose 0.5 mg/kg, route intravenous; details: in vivo
In short: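 Dogs received an IV dose with DMSO as vehicle (n = 3). Clearance was derived from plasma pharmacokinetics.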

[4] = target: T1, Orexin/Hypocretin receptor type 1; assay: Displacement of [3H](S)-N-(biphenyl-2-yl)-1-(2-(1-methyl-1H-benzo[d]imidazol-2-ylthio)acetyl)pyrrolidine-2-carboxamide from human OX1R expressed in CHO cells after 3 hrs by scintillation counting; format: cell-based
Orexin receptor type 2 [5] = target: T2, Orexin receptor type 2 (Homo sapiens, UniProt O43614); assay: Displacement of [3H](S)-N-(2-(1H-pyrrol-1-yl)phenyl)-1-(2-(1-methyl-1H-benzo[d]imidazol-2-ylthio)acetyl)pyrrolidine-2-carboxamide from human OX2R expressed in CHO cells after 3 hrs by scintillation counting; format: cell-based
T2 sequence (O43614 whole entry): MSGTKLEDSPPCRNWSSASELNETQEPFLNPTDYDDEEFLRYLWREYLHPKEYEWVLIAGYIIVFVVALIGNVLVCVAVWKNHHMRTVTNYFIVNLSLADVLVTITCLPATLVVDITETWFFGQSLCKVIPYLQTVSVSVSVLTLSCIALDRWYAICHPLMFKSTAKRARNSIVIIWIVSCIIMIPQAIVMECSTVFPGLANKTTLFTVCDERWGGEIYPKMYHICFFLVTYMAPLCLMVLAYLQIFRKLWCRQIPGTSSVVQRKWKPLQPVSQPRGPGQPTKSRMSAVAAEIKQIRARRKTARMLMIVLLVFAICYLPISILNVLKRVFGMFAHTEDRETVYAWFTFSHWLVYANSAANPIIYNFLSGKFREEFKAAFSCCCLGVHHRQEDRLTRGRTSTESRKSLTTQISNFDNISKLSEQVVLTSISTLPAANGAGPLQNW

Orexin receptor type 2 [6] = target: T2, Orexin receptor type 2; assay: Antagonist activity at human OX2R expressed in CHO cells assessed as inhibition of orexin-A-induced intracellular calcium mobilization after 5 mins by FLIPR assay; format: functional, cell-based

| Structure (SMILES) | Ki [1] [nM] | IC50 [2] [nM] | clearance [3] [mL/min/kg] | Ki [4] [nM] | Ki (Orexin receptor type 2 [5]) [nM] | IC50 (Orexin receptor type 2 [6]) [nM] |
| --- | --- | --- | --- | --- | --- | --- |
| Cc1ccc(-n2nccn2)c(C(=O)N2CCN(c3nc4ccccc4o3)CC[C@H]2C)c1 | 4.1 | 24 | 2.4 | 4.1 | 3.2 | 57 |
| C[C@H]1CCN(c2ncc3ccccc3n2)CCN1C(=O)c1ccccc1-n1nccn1 | 54 | – | – | 54 | 8.5 | – |
